Laboratory results as given in publication PMC4112416 (MedChemComm, 2014).
≈ marks a conversion by molar mass, not a printed value.

Assays:
[1] = system: duplex DNA (dA60.dT60); assay: UV thermal denaturation of AT rich DNA duplex; format: binding; settings: 10 μM ligand, 1 μM duplex, 10 mM sodium cacodylate, 0.1 mM EDTA, 100 mM NaCl, pH 7.0
[2] = system: E. faecalis 29212; assay: MIC by microbroth dilution; format: cell-based; settings: Enterococcus faecalis, 29212, 24 h, read-out: MIC S6
Method in brief: (§1)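 CLSI microbroth dilution in Mueller-Hinton broth. Log-phase cultures (37 °C, shaking) were pelleted and resuspended in 0.85% saline to OD625 0.1, giving final 5×10^5 CFU/mL. Triplicate wells were incubated 24 h at 37 °C and read at OD625. MIC is given as a range where no sharp growth inflection occurred.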

[3] = system: prostate cancer cell line DU-145; assay: Cytotoxicity, sulforhodamine B assay; format: cell-based; settings: DU-145, 48 h treatment, SRB
[4] = target: E. coli DNA topoisomerase I (Escherichia coli, UniProt P06612); assay: Inhibition assay against E. coli DNA topoisomerase I; format: biochemical; settings: gel titration, 6 nM enzyme
Sequence of E. coli DNA topoisomerase I (P06612 whole entry): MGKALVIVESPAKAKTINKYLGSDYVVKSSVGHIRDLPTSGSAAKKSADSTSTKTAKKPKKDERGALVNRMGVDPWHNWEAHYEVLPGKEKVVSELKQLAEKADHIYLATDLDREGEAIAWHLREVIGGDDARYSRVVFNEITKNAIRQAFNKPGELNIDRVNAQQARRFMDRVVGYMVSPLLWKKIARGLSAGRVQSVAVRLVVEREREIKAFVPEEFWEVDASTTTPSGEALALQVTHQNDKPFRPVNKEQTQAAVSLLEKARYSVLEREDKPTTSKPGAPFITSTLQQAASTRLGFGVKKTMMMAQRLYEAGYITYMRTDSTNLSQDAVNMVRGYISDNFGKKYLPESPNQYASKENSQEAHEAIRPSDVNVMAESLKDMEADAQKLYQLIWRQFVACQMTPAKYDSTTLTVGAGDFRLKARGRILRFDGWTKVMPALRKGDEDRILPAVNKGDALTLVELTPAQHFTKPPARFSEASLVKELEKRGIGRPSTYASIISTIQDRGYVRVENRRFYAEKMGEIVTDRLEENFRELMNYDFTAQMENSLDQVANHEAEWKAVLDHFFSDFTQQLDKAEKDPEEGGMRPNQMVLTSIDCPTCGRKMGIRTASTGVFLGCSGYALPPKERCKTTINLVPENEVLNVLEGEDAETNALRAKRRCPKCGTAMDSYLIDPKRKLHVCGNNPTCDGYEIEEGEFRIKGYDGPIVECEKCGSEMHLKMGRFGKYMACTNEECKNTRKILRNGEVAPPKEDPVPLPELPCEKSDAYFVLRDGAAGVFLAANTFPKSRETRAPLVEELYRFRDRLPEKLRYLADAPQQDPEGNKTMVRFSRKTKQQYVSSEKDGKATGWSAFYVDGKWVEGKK

[5] = target: T1, human DNA topoisomerase I (Homo sapiens, UniProt P11387); assay: Inhibition assay against human DNA topoisomerase I; format: biochemical; settings: 50 μM compound
T1 sequence (P11387 1-765): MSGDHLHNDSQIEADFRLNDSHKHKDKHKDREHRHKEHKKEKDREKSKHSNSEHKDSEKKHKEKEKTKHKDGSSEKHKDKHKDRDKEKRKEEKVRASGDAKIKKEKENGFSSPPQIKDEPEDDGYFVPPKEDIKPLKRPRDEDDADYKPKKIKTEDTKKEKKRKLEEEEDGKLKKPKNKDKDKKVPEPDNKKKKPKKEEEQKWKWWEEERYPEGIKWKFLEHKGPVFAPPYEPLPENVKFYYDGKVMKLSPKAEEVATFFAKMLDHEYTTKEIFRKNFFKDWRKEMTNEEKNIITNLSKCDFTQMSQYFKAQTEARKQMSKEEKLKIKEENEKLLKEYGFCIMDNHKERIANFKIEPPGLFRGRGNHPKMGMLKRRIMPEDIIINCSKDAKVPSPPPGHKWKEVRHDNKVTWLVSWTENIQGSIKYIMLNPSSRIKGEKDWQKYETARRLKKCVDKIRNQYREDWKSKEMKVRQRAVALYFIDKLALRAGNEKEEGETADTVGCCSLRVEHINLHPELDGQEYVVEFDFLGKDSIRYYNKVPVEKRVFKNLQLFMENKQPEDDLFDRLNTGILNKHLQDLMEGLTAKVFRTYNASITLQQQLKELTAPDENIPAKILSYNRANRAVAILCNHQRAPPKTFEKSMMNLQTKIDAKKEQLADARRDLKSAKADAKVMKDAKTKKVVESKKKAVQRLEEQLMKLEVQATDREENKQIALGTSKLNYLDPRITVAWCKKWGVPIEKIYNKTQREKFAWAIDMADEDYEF

[6] = target: human DNA topoisomerase II (Homo sapiens, UniProt P11388); assay: Inhibition assay against human DNA topoisomerase II; format: biochemical; settings: 50 μM compound
Sequence of human DNA topoisomerase II (P11388 whole entry): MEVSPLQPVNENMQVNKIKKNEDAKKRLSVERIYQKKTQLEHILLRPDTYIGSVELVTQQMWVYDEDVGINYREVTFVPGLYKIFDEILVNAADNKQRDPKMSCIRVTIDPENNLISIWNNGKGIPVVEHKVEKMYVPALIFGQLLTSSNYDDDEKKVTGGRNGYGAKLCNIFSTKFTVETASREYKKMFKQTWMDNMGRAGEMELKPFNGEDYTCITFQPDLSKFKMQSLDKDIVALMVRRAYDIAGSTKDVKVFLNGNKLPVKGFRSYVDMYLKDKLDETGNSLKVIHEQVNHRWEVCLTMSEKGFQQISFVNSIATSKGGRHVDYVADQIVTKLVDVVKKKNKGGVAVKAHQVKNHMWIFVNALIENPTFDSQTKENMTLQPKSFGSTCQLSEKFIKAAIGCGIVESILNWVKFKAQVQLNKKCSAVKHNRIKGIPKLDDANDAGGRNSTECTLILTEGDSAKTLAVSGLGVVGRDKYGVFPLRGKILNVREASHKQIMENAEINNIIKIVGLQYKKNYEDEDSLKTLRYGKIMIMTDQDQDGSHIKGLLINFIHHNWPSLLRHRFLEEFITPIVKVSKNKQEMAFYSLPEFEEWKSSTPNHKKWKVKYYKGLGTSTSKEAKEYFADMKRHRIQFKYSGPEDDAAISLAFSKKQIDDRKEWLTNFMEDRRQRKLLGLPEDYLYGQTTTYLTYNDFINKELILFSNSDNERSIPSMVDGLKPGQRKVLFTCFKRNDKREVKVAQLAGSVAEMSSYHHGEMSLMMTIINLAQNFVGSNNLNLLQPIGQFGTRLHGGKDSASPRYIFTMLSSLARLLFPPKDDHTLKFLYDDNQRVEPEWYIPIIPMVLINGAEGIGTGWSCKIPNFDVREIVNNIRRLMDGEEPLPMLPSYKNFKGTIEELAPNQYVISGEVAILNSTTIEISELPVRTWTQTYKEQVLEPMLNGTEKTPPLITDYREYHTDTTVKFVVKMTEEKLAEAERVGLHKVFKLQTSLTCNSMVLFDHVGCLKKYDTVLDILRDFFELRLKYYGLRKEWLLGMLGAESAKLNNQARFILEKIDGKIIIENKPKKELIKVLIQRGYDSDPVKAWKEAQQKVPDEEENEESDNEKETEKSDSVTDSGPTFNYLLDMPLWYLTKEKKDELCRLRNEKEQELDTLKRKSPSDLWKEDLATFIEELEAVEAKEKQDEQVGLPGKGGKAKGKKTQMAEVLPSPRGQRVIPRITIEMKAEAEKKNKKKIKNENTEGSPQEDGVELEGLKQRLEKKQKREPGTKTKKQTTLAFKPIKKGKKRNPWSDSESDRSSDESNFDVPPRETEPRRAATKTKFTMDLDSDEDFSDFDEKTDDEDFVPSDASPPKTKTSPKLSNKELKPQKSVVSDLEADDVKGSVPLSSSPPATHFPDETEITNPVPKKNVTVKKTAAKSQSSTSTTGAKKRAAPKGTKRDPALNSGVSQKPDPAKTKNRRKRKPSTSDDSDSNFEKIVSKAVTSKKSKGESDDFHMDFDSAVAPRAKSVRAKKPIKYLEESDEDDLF
Method in brief: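 Relaxation of 200 ng supercoiled pBAD-GFPuv by 4 units human topoisomerase II. Compound final 5–50 μM (10 and 50 μM in gel panels). 30 min at 37 °C, stopped by phenol extraction. Run on 1% agarose without chloroquine and ethidium-stained. (−) supercoiled band was quantified as a fraction of all topoisomers.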

[7] = target: E. coli DNA gyrase (Escherichia coli, UniProt P0AES4+P0AES6); assay: Inhibition assay against E. coli DNA gyrase; format: biochemical; settings: 1 to 50 μM compound
Sequence of E. coli DNA gyrase (P0AES4 whole entry, one chain of several): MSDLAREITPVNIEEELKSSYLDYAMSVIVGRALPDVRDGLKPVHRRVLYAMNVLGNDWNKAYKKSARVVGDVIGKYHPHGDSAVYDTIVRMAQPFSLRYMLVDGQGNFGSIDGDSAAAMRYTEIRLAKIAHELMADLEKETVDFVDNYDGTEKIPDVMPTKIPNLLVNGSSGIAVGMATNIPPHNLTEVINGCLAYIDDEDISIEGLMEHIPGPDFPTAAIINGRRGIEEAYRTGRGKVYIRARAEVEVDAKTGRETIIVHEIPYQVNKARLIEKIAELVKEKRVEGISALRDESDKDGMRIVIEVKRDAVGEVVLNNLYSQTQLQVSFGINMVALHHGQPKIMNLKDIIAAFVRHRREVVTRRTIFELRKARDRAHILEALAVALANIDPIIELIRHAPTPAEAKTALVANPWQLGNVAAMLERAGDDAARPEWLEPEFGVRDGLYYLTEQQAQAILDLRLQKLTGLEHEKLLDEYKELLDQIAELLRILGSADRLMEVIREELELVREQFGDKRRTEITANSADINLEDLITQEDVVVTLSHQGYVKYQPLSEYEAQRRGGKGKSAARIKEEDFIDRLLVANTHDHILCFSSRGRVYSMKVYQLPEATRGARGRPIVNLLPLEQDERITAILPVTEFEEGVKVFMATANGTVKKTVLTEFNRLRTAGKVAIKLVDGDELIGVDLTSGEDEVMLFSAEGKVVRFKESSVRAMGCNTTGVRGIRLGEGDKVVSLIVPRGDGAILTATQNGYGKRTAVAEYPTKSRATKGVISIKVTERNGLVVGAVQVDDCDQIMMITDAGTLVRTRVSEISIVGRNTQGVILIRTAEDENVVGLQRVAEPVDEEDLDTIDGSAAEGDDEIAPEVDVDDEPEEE

[8] = system: S. aureus 33591; assay: MIC by microbroth dilution; format: cell-based; settings: Staphylococcus aureus, 33591, 24 h, read-out: MIC S2
Method in brief: as §1

[9] = Cytotoxicity, sulforhodamine B assay; format: cell-based; settings: human, DU-145 prostate cancer cells

| Compound | Tm [1] [°C] | MIC [2] [µg/mL] | concentration needed to completely inhibit the activities of E. coli DNA topoisomerase I [4] | inhibition of human DNA topoisomerase II activities [6] | further results |
| --- | --- | --- | --- | --- | --- |
| CCOc1ccc(-c2nc3cc(-c4nc5cc(N6CCN(C)CC6)ccc5[nH]4)ccc3[nH]2)cc1 [Hoechst 33342] | 86.6 | 16 to 32 (≈ 35.4 to 70.7 µM) |  |  |  |
| C#CCCCCOc1ccc(-c2nc3ccc(-c4nc5ccc(N6CCN(C)CC6)cc5[nH]4)cc3[nH]2)cc1 [DPA 152, 2′-(4-(hex-5-ynyloxy)phenyl)-6-(4-methylpiperazin-1-yl)-1H,3′H-2,5′-bibenzo[d]imidazole] | 83.4 |  |  |  | cytotoxicity relative to Hoechst 33242 [3]: nearly twice as toxic as Hoechst 33242 |
| CN1CCN(c2ccc3[nH]c(-c4ccc5[nH]c(-c6ccc(O)cc6)nc5c4)nc3c2)CC1 [Hoechst 33258] | 87.1 | 16 to 32 (≈ 37.7 to 75.4 µM) | approximately 20 μM | completely inhibit | supercoiled DNA template prevented from relaxation by human DNA topoisomerase I [5]: about 70%; inhibition of DNA gyrase's activities [7]: did not inhibit; MIC [8]: 16 to 32 µg/mL (≈ 37.7 to 75.4 µM) |
| C#CCOCCCCOc1ccc(-c2nc3ccc(-c4nc5ccc(N6CCN(C)CC6)cc5[nH]4)cc3[nH]2)cc1 [DPA 154, 6-(4-methylpiperazin-1-yl)-2′-(4-(4-(prop-2-ynyloxy)butoxy)phenyl)-1H,3′H-2,5′-bibenzo[d]imidazole] | 85.9 |  |  |  |  |
| C#CCOc1ccc(-c2nc3ccc(-c4nc5ccc(N6CCN(C)CC6)cc5[nH]4)cc3[nH]2)cc1 [DPA 151, 6-(4-methylpiperazin-1-yl)-2′-(4-(prop-2-ynyloxy)phenyl)-1H,3′H-2,5′-bibenzo[d]imidazole] | 85.4 |  | approximately 5 μM | partially inhibit |  |
| C#CCCCCCCCCCOc1ccc(-c2nc3ccc(-c4nc5ccc(N6CCN(C)CC6)cc5[nH]4)cc3[nH]2)cc1 [DPA 153, 6-(4-methylpiperazin-1-yl)-2′-(4-(undec-10-ynyloxy)phenyl)-1H,3′H-2,5′-bibenzo[d]imidazole] | 70.5 |  |  |  | IC50 at 48 h [9]: > 10 µM |
